Calls of active or inactive are those of the source. The rule behind the calls is not given here.
How the values were obtained:
[1] = Selectivity index, ratio of IC50 for rat L6 cells to IC50 for amastigotes of Leishmania donovani; format: toxicity, cell-based; details: read-out: Ratio IC50
Outline: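 SI = IC50 in rat L6 myoblasts / IC50 against L. donovani MHOM/SD/62/IS-CL2D axenic amastigotes. The amastigote IC50 is the average of at least two determinations; the L6 IC50 is the average of duplicates.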

[2] = Selectivity index, ratio of IC50 for rat L6 cells to IC50 for Trypanosoma brucei rhodesiense STIB900; format: toxicity, cell-based; details: read-out: Ratio IC50
Outline: (§1)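 SI = IC50 in rat L6 myoblasts / IC50 against the parasite (T. b. rhodesiense STIB900 or P. falciparum K1). Each IC50 is the average of duplicate determinations.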

Plasmodium falciparum = assay: Antiplasmodial activity against chloroquine-resistant Plasmodium falciparum K1; format: functional, organism-based
Outline: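 Chloroquine-resistant K1 strain tested in vitro. IC50 is the average of duplicate determinations.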

L6 = assay: Cytotoxicity against rat L6 cells after 72 hrs by Alamar blue assay; format: cell-based; details: L6, 72 h
Outline: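 Rat L6 myoblast cells; cytotoxic IC50 taken as the average of duplicate determinations.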

[3] = tested on: Trypanosoma brucei rhodesiense; assay: Antitrypanosomal activity against Trypanosoma brucei rhodesiense STIB900 after 72 hrs by Alamar blue assay; format: functional, organism-based; details: STIB900, 72 h
Leishmania donovani = assay: Antileishmanial activity against amastigotes of Leishmania donovani MHOM/SD/62/IS-CL2D; format: functional, organism-based
Outline: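 Axenic amastigotes of L. donovani MHOM/SD/62/IS-CL2D; IC50 taken as the average of at least two determinations.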

[4] = Selectivity index, ratio of IC50 for rat L6 cells to IC50 for chloroquine-resistant Plasmodium falciparum K1; format: toxicity, cell-based; details: read-out: Ratio IC50; outline: as §1
[5] = tested on: Trypanosoma brucei rhodesiense; assay: Antitrypanosomal activity against Trypanosoma brucei rhodesiense STIB900 infected in NMRI mouse assessed as cured animal at 25 mg/kg, po administered for 4 days; format: functional, organism-based; parameters: dose 25 mg/kg
Outline: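 Acute model in female NMRI mice infected with T. b. rhodesiense STIB900. Single daily doses given for four days, intraperitoneally or orally. Mice surviving 60 days post-infection without parasitaemia relapse counted as cured; result reported as cured/infected out of 4 mice per group, with mean survival in days.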

[6] = tested on: Trypanosoma brucei rhodesiense; assay: Antitrypanosomal activity against Trypanosoma brucei rhodesiense STIB900 infected in NMRI mouse assessed as mean survival days at 25 mg/kg, po administered for 4 days; format: functional
Outline: (§2)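 Female NMRI mice, acute infection model with T. b. rhodesiense STIB900. Compound given as a single daily dose for four days, intraperitoneally or orally. Cure means survival to 60 days post-infection without parasitaemia relapse. Mean survival recorded in days.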

[7] = tested on: Trypanosoma brucei rhodesiense; assay: Antitrypanosomal activity against Trypanosoma brucei rhodesiense STIB900 infected in NMRI mouse assessed as mean survival days at 5 mg/kg, ip administered for 4 days; format: functional; details: route intraperitoneal; outline: as §2

| Compound | selectivity ratio [1] | selectivity ratio [2] | IC50 (Plasmodium falciparum) [µM] | IC50 (L6) [µM] | IC50 [3] [µM] | IC50 (Leishmania donovani) [µM] | selectivity ratio [4] | Activity [5] | MSD [6] [days] | MSD [7] [days] |
| --- | --- | --- | --- | --- | --- | --- | --- | --- | --- | --- |
| N=C(N)c1ccc(OCc2ccc([N+](=O)[O-])cc2)c(I)c1 | < 1 | 6 | 0.951 | 10.7 | 1.9 | > 50 | 11 |  |  |  |
| N=C(N)c1ccc(COc2cccc([N+](=O)[O-])c2)cc1 |  | 27 | > 3.25 | 57.8 | 2.12 |  | < 18 |  |  |  |
| Cl.Cl.N/C(=N\O)c1cccc(COc2c(I)cc(/C(N)=N/O)cc2I)c1 | 2 | 1 | 7.38 | 15.8 | 13.6 | 6.63 | 2.14 | inactive | 5.75 |  |
| COc1cc(/C(N)=N/O)cc(Br)c1OCc1cccc(/C(N)=N/O)c1.Cl.Cl | < 1 | < 1 | > 10.4 | 28.9 | 87.9 | > 100 | < 3 | inactive | 31.75 |  |
| N=C(N)c1ccc(OCCCCCOc2ccc(C(=N)N)cc2)cc1 [PENTAMIDINE] |  |  |  |  |  |  |  |  |  | >38 |
| CC(C)c1ccc(OCc2ccc(C(=N)N)cc2)cc1 | < 1 | 4 | 2.37 | 5.36 | 1.29 | 49.5 | 3 |  |  |  |
| N=C(N)c1cc(I)c(OCc2cccc([N+](=O)[O-])c2)c(I)c1 | < 1 | 3 | 0.296 | 7.72 | 2.66 | 34.3 | 26 |  |  |  |
| N=C(N)c1ccc(COc2ccc(Cl)cc2)cc1 |  | 8 | > 3.36 | 20.7 | 2.71 |  | < 6 |  |  |  |
| N=C(N)c1ccc(COc2ccc(N)cc2)cc1 |  | > 90 | 2.56 | > 271 | 3 |  | > 106 |  |  |  |
| N=C(N)c1ccc(-c2ccc(-c3ccc(C(=N)N)cc3)o2)cc1 [FURAMIDINE] |  |  |  |  |  |  |  |  |  | >46 |
| CO/N=C(\N)c1cccc(COc2c(I)cc(/C(N)=N/OC)cc2OC)c1.Cl.Cl | < 1 | 1 | 1.12 | 81.4 | 75.1 | > 100 | 73 |  | 40.25 |  |
| CC(C)NC(=N)c1ccc(COc2ccc(C(=N)NC(C)C)cc2)cc1 | > 5 | > 107 | 0.02 | > 144 | 1.35 | 26.6 | > 7370 |  |  |  |
| N=C(N)c1ccc(COc2ccccc2)cc1 |  | 45 | > 3.56 | 167 | 3.71 |  | < 47 |  |  |  |
| C[C@@H]1CC[C@H]2[C@@H](C)C(=O)O[C@@H]3O[C@@]4(C)CC[C@@H]1[C@]32OO4 [ARTEMISININ] |  |  | 0.0041 | > 319 |  |  |  |  |  |  |
| N=C(N)c1ccc(COc2ccc([N+](=O)[O-])cc2)cc1 |  | 18 | > 3.07 | 79.2 | 4.41 |  | < 26 |  |  |  |
| COc1ccc(OCc2ccc(C(=N)N)cc2)cc1 |  | 36 | > 3.42 | 143 | 3.95 |  | < 42 |  |  |  |
| Cl.Cl.N/C(=N\O)c1cccc(COc2ccc(/C(N)=N/O)cc2I)c1 | < 1 | < 1 | 7.31 | 4.73 | 50.2 | > 50 | < 1 | inactive | 20 |  |

— ChEMBL document CHEMBL2417357, “Synthesis and antiprotozoal activities of benzyl phenyl ether diamidine derivatives” (Eur J Med Chem, 2013)
